The source of these data is ChEMBL document CHEMBL1671727, “Expression, purification, and characterization of Aspergillus fumigatus sterol 14-alpha demethylase (CYP51) isoenzymes A and B” (Antimicrob Agents Chemother, 2010).

Test [1] deals with T1, Sterol 14-alpha demethylase cyp51A (Neosartorya fumigata (strain ATCC MYA-4609 / Af293 / CBS 101355 / FGSCA1100) (Aspergillus fumigatus), UniProt Q4WNT5).
T1 sequence (Q4WNT5 whole entry): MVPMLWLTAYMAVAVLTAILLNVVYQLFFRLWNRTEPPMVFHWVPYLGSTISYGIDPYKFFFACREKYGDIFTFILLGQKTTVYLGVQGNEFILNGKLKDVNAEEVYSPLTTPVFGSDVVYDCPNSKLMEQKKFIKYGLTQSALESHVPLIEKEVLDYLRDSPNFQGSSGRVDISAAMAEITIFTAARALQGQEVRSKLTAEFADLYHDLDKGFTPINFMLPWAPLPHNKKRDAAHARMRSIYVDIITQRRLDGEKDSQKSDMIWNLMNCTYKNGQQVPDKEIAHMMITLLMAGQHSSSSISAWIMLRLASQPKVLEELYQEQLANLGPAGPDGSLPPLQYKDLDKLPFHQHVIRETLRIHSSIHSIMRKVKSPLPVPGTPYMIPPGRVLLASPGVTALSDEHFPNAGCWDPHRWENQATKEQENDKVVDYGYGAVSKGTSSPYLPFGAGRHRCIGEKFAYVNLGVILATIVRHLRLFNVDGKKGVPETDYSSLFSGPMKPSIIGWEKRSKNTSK
As to the kind of experiment: Binding affinity to Aspergillus fumigatus AF293 sterol 14-alpha demethylase isoenzyme A expressed in Escherichia coli. An outline of the steps:
(§1)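 His-tagged CYP51 (Af293 sequence, codon-optimised, E. coli-expressed), cholate-solubilised and Ni-NTA purified, at 1 μM in 0.1 M Tris-HCl pH 8.1 with 25% glycerol. Azole (0.05 mg/ml DMSO stock) titrated in split 4.5 mm cuvettes, with DMSO added to the reference. Difference spectra were read at 500–350 nm. Peak-to-trough change was plotted against concentration. Kd came from Morrison (tight binding), Michaelis-Menten or Hill fits.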

The target in test [2] is T2, 14-alpha sterol demethylase (Neosartorya fumigata (Aspergillus fumigatus), UniProt Q96W81).
T2 sequence (Q96W81 whole entry): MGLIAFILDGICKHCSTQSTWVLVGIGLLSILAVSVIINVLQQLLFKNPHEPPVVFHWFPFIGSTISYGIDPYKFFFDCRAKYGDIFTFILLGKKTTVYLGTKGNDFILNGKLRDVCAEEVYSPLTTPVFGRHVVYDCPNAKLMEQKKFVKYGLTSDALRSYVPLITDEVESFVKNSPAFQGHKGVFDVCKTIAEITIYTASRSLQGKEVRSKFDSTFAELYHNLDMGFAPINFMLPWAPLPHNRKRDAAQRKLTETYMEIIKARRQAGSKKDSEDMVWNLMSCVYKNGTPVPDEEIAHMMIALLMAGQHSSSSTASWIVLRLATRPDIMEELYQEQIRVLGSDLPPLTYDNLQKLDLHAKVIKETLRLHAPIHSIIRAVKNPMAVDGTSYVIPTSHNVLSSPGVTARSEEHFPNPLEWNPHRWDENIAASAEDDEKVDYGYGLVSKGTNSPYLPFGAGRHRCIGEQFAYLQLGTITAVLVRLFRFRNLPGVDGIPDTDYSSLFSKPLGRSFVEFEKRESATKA
The test is described as follows: Binding affinity to Aspergillus fumigatus AF293 sterol 14-alpha demethylase isoenzyme B expressed in Escherichia coli assessed as tight binding affinity constant. Summed up:
as §1

Test [3] relates to Aspergillus fumigatus. The test is described as follows: Antimicrobial activity against sterol 14-alpha demethylase isoenzyme B-deficient Aspergillus fumigatus CEA10. The format is functional.
A short description of test [4]: Binding affinity to Mycobacterium smegmatis CYP51. Further details: species or system Mycolicibacterium smegmatis.
The test system of test [5] is Aspergillus fumigatus. The test is described as follows: Antimicrobial activity against Aspergillus fumigatus CEA10. It is filed as functional.
Test [6] relates to Aspergillus fumigatus. The test is described as follows: Antimicrobial activity against Aspergillus fumigatus AF293. The format is functional.
Test [7] deals with Lanosterol 14-alpha demethylase (Candida albicans (strain SC5314 / ATCC MYA-2876) (Yeast), UniProt P10613). The test is described as follows: Binding affinity to Candida albicans CYP51.
Test [8] relates to Aspergillus fumigatus. As to the kind of experiment: Antimicrobial activity against sterol 14-alpha demethylase isoenzyme A-deficient Aspergillus fumigatus CEA10. It is filed as functional.
The test system of test [9] is Aspergillus fumigatus. The test is described as follows: Antimicrobial activity against sterol 14-alpha demethylase isoenzyme A-deficient Aspergillus fumigatus CM237. It is filed as functional.
The target of test [10] is T2, 14-alpha sterol demethylase. As to the kind of experiment: Binding affinity to Aspergillus fumigatus AF293 sterol 14-alpha demethylase isoenzyme B expressed in Escherichia coli. An outline of the steps: as §1
The subject of test [11] is Aspergillus fumigatus. The test is described as follows: Antimicrobial activity against Aspergillus fumigatus CM237. The format is functional.

≈ marks a conversion by molar mass, not a printed value. Some results are limits rather than exact numbers.

Sequence of Lanosterol 14-alpha demethylase (P10613 whole entry): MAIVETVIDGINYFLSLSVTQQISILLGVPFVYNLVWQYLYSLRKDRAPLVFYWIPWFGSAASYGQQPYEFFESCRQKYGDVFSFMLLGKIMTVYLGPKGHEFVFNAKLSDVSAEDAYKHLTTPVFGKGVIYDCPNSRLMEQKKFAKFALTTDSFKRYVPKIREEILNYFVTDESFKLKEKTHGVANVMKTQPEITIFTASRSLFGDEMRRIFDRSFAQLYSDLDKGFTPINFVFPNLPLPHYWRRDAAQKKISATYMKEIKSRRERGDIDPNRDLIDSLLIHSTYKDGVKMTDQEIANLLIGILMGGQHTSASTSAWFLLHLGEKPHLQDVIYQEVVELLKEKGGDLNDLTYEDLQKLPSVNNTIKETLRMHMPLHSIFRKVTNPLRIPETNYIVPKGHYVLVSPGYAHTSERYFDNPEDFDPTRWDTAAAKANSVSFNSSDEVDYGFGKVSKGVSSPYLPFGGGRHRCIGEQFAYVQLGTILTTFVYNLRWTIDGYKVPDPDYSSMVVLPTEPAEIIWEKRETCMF

Usually Kd stands for the free concentration of one partner at which half of the binding sites on the other are occupied at equilibrium, for simple one-to-one binding. `Clc1ccccc1C(c1ccccc1)(c1ccccc1)n1ccnc1` [CLOTRIMAZOLE]: the values for the Kd in test [1] and in test [2] were 4790 nM and 103 nM, respectively.
By MIC is commonly meant the smallest concentration in the dilution series that meets the test's criterion for growth inhibition. Regarding `OC(Cn1cncn1)(Cn1cncn1)c1ccc(F)cc1F` [FLUCONAZOLE], the values for the Kd in test [1], in [4] and in [7] were 11900 nM, 19000 nM and 45 nM, respectively. Besides, the MIC was more than 327 µg/mL with Aspergillus fumigatus [3] (read-out: MIC), more than 327 µg/mL in the test with Aspergillus fumigatus [5] (read-out: MIC), 105 µg/mL in the test with Aspergillus fumigatus [6] (read-out: MIC) and 20 µg/mL with Aspergillus fumigatus [8] (read-out: MIC).
Consider `CCC(C)n1ncn(-c2ccc(N3CCN(c4ccc(OCC5COC(Cn6cncn6)(c6ccc(Cl)cc6Cl)O5)cc4)CC3)cc2)c1=O` (centres undefined) [ITRACONAZOLE], for which the Kd in test [1] was found to be 1010 nM; in [2], 31 nM. The MIC with Aspergillus fumigatus [3] amounted to 0.85 µM; in the test with Aspergillus fumigatus [5] it was 0.85 µM; in the test with Aspergillus fumigatus [6] it was 0.71 µM; with Aspergillus fumigatus [8], 0.053 µM.
Turning to `CC[C@@H]([C@H](C)O)n1ncn(-c2ccc(N3CCN(c4ccc(OC[C@@H]5CO[C@@](Cn6cncn6)(c6ccc(F)cc6F)C5)cc4)CC3)cc2)c1=O` [POSACONAZOLE], the Kd in [1] was 2690 nM; in test [2] it was 73 nM. Besides, it took 0.72 µM to inhibit growth in the test with Aspergillus fumigatus [6] (MIC).
Regarding `C[C@@H](c1ncncc1F)[C@](O)(Cn1cncn1)c1ccc(F)cc1F` [VORICONAZOLE], the Kd is 3630 nM in [1], 429 nM in test [2] and 423 nM in [10]. Further, the results for the MIC in the test on Aspergillus fumigatus [9], in the test with Aspergillus fumigatus [6] and in the test with Aspergillus fumigatus [11] were 0.34 µM (≈ 0.119 µg/mL), 0.72 µM and 1.49 µM (≈ 0.52 µg/mL), respectively.
